# Data published in ChEMBL document CHEMBL4406880, “Design, synthesis, and bioactivity of dihydropyrimidine derivatives as kinesin spindle protein inhibitors” (Bioorg Med Chem, 2019).
# Tests used:
# Format in all cases: functional
# HL-60(TB) = assay: Growth inhibition of human HL-60(TB) cells assessed as growth percentage at 10 uM incubated for 48 hrs by sulforhodamine B assay relative to control; conditions: HL-60, 48 h, read-out: Activity
# Summary of the method: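 NCI-60 single-dose screen. Cells in RPMI 1640 with 5% FBS and 2 mM L-glutamine are plated at 5,000–40,000 cells/well and preincubated overnight at 37 °C, 5% CO2. Compound is added from a DMSO stock at 10 µM final for 48 h. Cells are TCA-fixed (suspension cells 16% final) and stained with SRB. Absorbance is read at 515 nm, and percentage growth is calculated against untreated controls with a time-zero plate.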
# TK-10 = assay: Growth inhibition of human TK10 cells assessed as growth percentage at 10 uM incubated for 48 hrs by sulforhodamine B assay relative to control; conditions: TK-10, 48 h, read-out: Activity
# Summary of the method: (§1)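 NCI-60 single-dose screen. Cells were grown in RPMI 1640 with 5% FBS and 2 mM L-glutamine and plated at 5,000–40,000 cells/well. After an overnight preincubation at 37 °C in 5% CO2, compound was added at a final 10 µM from a DMSO stock, with DMSO/PBS controls. After 48 h, cells were TCA-fixed and stained with 0.4% SRB, and absorbance was read at 515 nm. Growth is given as a percentage of untreated control.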
# SNB-19 = assay: Growth inhibition of human SNB19 cells assessed as growth percentage at 10 uM incubated for 48 hrs by sulforhodamine B assay relative to control; conditions: SNB-19, 48 h, read-out: Activity; summary of the method: as §1
# SK-MEL-2 = assay: Growth inhibition of human SK-MEL-2 cells assessed as growth percentage at 10 uM incubated for 48 hrs by sulforhodamine B assay relative to control; conditions: SK-MEL-2, 48 h, read-out: Activity; summary of the method: as §1
# SR = assay: Growth inhibition of human SR cells assessed as growth percentage at 10 uM incubated for 48 hrs by sulforhodamine B assay relative to control; conditions: read-out: Activity; summary of the method: as §1
# COLO 205 = assay: Growth inhibition of human COLO205 cells assessed as growth percentage at 10 uM incubated for 48 hrs by sulforhodamine B assay relative to control; conditions: COLO 205, 48 h, read-out: Activity
# Summary of the method: (§2)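 NCI-60 one-dose screen: cells in RPMI 1640 with 5% FBS and 2 mM L-glutamine, plated at 5,000–40,000 cells/well and preincubated 24 h at 37 °C, 5% CO2. Compound is added from a DMSO stock to a final 10 µM and incubated 48 h. Cells are TCA-fixed and stained with sulforhodamine B, read at 515 nm. Output is % growth versus untreated control, with a time-zero plate.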
# SK-MEL-5 = assay: Growth inhibition of human SK-MEL-5 cells assessed as growth percentage at 10 uM incubated for 48 hrs by sulforhodamine B assay relative to control; conditions: SK-MEL-5, 48 h, read-out: Activity; summary of the method: as §1
# UACC-257 = assay: Growth inhibition of human UACC257 cells assessed as growth percentage at 10 uM incubated for 48 hrs by sulforhodamine B assay relative to control; conditions: UACC-257, 48 h, read-out: Activity; summary of the method: as §1
# SNB-75 = assay: Growth inhibition of human SNB75 cells assessed as growth percentage at 10 uM incubated for 48 hrs by sulforhodamine B assay relative to control; conditions: SNB-75, 48 h, read-out: Activity; summary of the method: as §1
# SF-539 = assay: Growth inhibition of human SF539 cells assessed as growth percentage at 10 uM incubated for 48 hrs by sulforhodamine B assay relative to control; conditions: SF-539, 48 h, read-out: Activity; summary of the method: as §1
# MDA-MB-468 = assay: Growth inhibition of human MDA-MB-468 cells assessed as growth percentage at 10 uM incubated for 48 hrs by sulforhodamine B assay relative to control; conditions: MDA-MB-468, 48 h, read-out: Activity
# Summary of the method: (§3)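 NCI-60 one-dose screen. Cells in RPMI 1640 with 5% FBS and 2 mM L-glutamine, seeded at 5,000–40,000 cells/well according to doubling time, and preincubated overnight at 37 °C, 5% CO2. A time-zero plate was TCA-fixed at drug addition. Compound from DMSO stock, final 10 µM, 48 h; DMSO vehicle controls. Fixation with TCA, 10% final (16% for suspension cells). SRB stain, Tris solubilization, A515. Result given as % growth versus untreated cells.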
# SF-268 = assay: Growth inhibition of human SF268 cells assessed as growth percentage at 10 uM incubated for 48 hrs by sulforhodamine B assay relative to control; conditions: SF-268, 48 h, read-out: Activity; summary of the method: as §1
# LOX IMVI = assay: Growth inhibition of human LOXIMVI cells assessed as growth percentage at 10 uM incubated for 48 hrs by sulforhodamine B assay relative to control; conditions: read-out: Activity; summary of the method: as §3
# NCI-H23 = assay: Growth inhibition of human NCI-H23 cells assessed as growth percentage at 10 uM incubated for 48 hrs by sulforhodamine B assay relative to control; conditions: NCI-H23, 48 h, read-out: Activity; summary of the method: as §3
# HCC 2998 = assay: Growth inhibition of human HCC2998 cells assessed as growth percentage at 10 uM incubated for 48 hrs by sulforhodamine B assay relative to control; conditions: HCC 2998, 48 h, read-out: Activity; summary of the method: as §2
# BT-549 = assay: Growth inhibition of human BT549 cells assessed as growth percentage at 10 uM incubated for 48 hrs by sulforhodamine B assay relative to control; conditions: BT-549, 48 h, read-out: Activity; summary of the method: as §2
# DU-145 = assay: Growth inhibition of human DU145 cells assessed as growth percentage at 10 uM incubated for 48 hrs by sulforhodamine B assay relative to control; conditions: DU-145, 48 h, read-out: Activity; summary of the method: as §2
# RXF 393 = assay: Growth inhibition of human RXF393 cells assessed as growth percentage at 10 uM incubated for 48 hrs by sulforhodamine B assay relative to control; conditions: RXF 393, 48 h, read-out: Activity; summary of the method: as §1
# MOLT-4 = assay: Growth inhibition of human MOLT4 cells assessed as growth percentage at 10 uM incubated for 48 hrs by sulforhodamine B assay relative to control; conditions: MOLT-4, 48 h, read-out: Activity; summary of the method: as §3
# M14 = assay: Growth inhibition of human M14 cells assessed as growth percentage at 10 uM incubated for 48 hrs by sulforhodamine B assay relative to control; conditions: M14, 48 h, read-out: Activity; summary of the method: as §3
# T47D = assay: Growth inhibition of human T47D cells assessed as growth percentage at 10 uM incubated for 48 hrs by sulforhodamine B assay relative to control; conditions: read-out: Activity; summary of the method: as §1
# Hs-578T = assay: Growth inhibition of human Hs 578T cells assessed as growth percentage at 10 uM incubated for 48 hrs by sulforhodamine B assay relative to control; conditions: read-out: Activity; summary of the method: as §3
# 786-0 = assay: Growth inhibition of human 786-0 cells assessed as growth percentage at 10 uM incubated for 48 hrs by sulforhodamine B assay relative to control; conditions: 786-0, 48 h, read-out: Activity; summary of the method: as §2
# UO-31 = assay: Growth inhibition of human UO31 cells assessed as growth percentage at 10 uM incubated for 48 hrs by sulforhodamine B assay relative to control; conditions: UO-31, 48 h, read-out: Activity; summary of the method: as §1
Structure (SMILES),growth at 10 µM (HL-60(TB)),growth at 10 µM (TK-10),growth at 10 µM (SNB-19),growth at 10 µM (SK-MEL-2),growth at 10 µM (SR),growth at 10 µM (COLO 205),growth at 10 µM (SK-MEL-5),growth at 10 µM (UACC-257),growth at 10 µM (SNB-75),growth at 10 µM (SF-539),growth at 10 µM (MDA-MB-468),growth at 10 µM (SF-268),growth at 10 µM (LOX IMVI),growth at 10 µM (NCI-H23),growth at 10 µM (HCC 2998),growth at 10 µM (BT-549),growth at 10 µM (DU-145),growth at 10 µM (RXF 393),growth at 10 µM (MOLT-4),growth at 10 µM (M14),also measured
O=C1C2=C(NC(=S)NC2c2ccc3c(c2)OCO3)c2ccccc21 (racemic),99.7%,102%,100%,105%,107%,113%,101%,102%,81%,105%,108%,91.8%,99.2%,98.5%,106%,101%,112%,107%,104%,110%,growth at 10 µM (T47D): 99%; growth at 10 µM (Hs-578T): 96.8%; growth at 10 µM (786-0): 108%; growth at 10 µM (UO-31): 77%
CC(=O)N1C(=S)NC(C)=C(C(=O)OCC(C)C)C1c1ccc2c(c1)OCO2 (racemic),98.5%,95.4%,97.9%,102%,80%,101%,100%,99.5%,92.2%,101%,94.9%,100%,97.5%,97.1%,110%,86.1%,99.6%,106%,95.1%,96.4%,growth at 10 µM (T47D): 66.7%; growth at 10 µM (Hs-578T): 89.2%; growth at 10 µM (786-0): 95.1%; growth at 10 µM (UO-31): 91.8%
CC1=C(C(=O)c2ccccc2)C(c2ccc3c(c2)OCO3)NC(=O)N1 (racemic),105%,99%,101%,105%,101%,114%,98.8%,98%,91.4%,99.7%,109%,100%,97.3%,107%,111%,95.6%,105%,109%,103%,99.8%,growth at 10 µM (T47D): 91.2%; growth at 10 µM (Hs-578T): 102%; growth at 10 µM (786-0): 99.5%; growth at 10 µM (UO-31): 80.6%
O=C1NC2=C(C(=O)c3ccccc32)C(c2ccc3c(c2)OCO3)N1 (racemic),98.9%,96.1%,97.9%,108%,110%,115%,101%,100%,78.5%,94.7%,114%,97.4%,96.8%,104%,107%,102%,114%,98.8%,104%,110%,growth at 10 µM (T47D): 95%; growth at 10 µM (Hs-578T): 98.8%; growth at 10 µM (786-0): 106%; growth at 10 µM (UO-31): 85.4%
CC1(C)CC(=O)C2=C(C1)NC(=O)NC2c1ccc2c(c1)OCO2 (racemic),97.6%,106%,108%,104%,118%,125%,100%,102%,97.5%,106%,118%,98.8%,99.3%,104%,109%,109%,107%,118%,95.9%,102%,growth at 10 µM (T47D): 106%; growth at 10 µM (Hs-578T): 113%; growth at 10 µM (786-0): 105%; growth at 10 µM (UO-31): 84.6%
CC(=O)C1=C(C)Nc2nc3ccccc3n2C1c1ccc2c(c1)OCO2 (racemic),98.4%,104%,99.6%,130%,73.8%,114%,102%,111%,88.2%,99.7%,109%,105%,94.9%,106%,111%,102%,109%,108%,102%,105%,growth at 10 µM (T47D): 86.3%; growth at 10 µM (Hs-578T): 99.8%; growth at 10 µM (786-0): 100%; growth at 10 µM (UO-31): 89.3%
